Experimental data as given in ChEMBL document CHEMBL5346895, “Small molecule inhibitors of intestinal epithelial anion exchanger SLC26A3 (DRA) with a luminal, extracellular site of action” (Eur J Med Chem, 2023).
Activity calls are given as the source filed them. The rule behind the calls is not given here.

Tested on: Mus musculus
Test: Effect on loperamide-induced constipation in CD-1 mouse assessed as increase in pellet number at 10 mg/kg, po via gavage administered 1 hr prior to loperamide administration measured for 3 hrs
Type: functional, organism-based
Conditions: time 4.0 hrs
Outline: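 CD1 mice (bred in house, 8–12 weeks). Test compound given by oral gavage at 10 mg/kg in saline with 5% DMSO and 10% Kolliphor-HS, or vehicle alone, 1 h before loperamide (0.3 mg/kg ip in PBS with 5% ethanol). Mice then held in metabolic cages with free food and water. Stool collected over 3 h for total weight and pellet count. Water content from wet vs dry stool weight.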

`O=c1cc(COc2ccccc2Cl)nc2scc(-c3ccccc3)n12` was tested, and the Activity was “Active”.
